1 compound from PMC12671527 (Research in Pharmaceutical Sciences, 2025) can be followed below.

Holding throughout (type): cell-based
The subject of assay [1] is Enterococcus faecium ATCC 2316. The assay can be described thus: Synergistic studies, broth microdilution checkerboard. Particulars: levofloxacin combined with UP5, checkerboard, first no-growth well, triplicate. In a few lines: (§1)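 Checkerboard broth microdilution in Mueller-Hinton broth. Each well held graded concentrations of the peptide and levofloxacin in crossed combination, plus inoculum at 10^6 CFU/mL before mixing. Plates ran 18 h at 37 °C with growth read at OD 570 nm. Combination MICs were determined in triplicate. FIC = sum of combined/alone MIC ratios, with 100 µM used as the denominator when the solo MIC exceeded 100 µM.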
In general terms: In broth dilution the organism is exposed to a series of concentrations in liquid medium.

Assay [2] concerns Staphylococcus epidermidis ATCC 700565. Put plainly: MIC and MBC, broth microdilution. Particulars: ATCC700565, 18 h. In a few lines:
(§2)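 Broth microdilution per CLSI. Isolates were revived from glycerol stocks, grown overnight in Mueller-Hinton broth and diluted to 10^6 CFU/mL, then mixed with equal volumes of serially diluted test compound, six wells per concentration. Plates ran 18 h at 37 °C with growth read at OD 570 nm; MIC was the lowest inhibiting concentration. MBC: clear wells streaked on agar for 24 h, 99.9% kill. Triplicate experiments. SI = MDCK IC50/MIC.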

For assay [3], the system named is Klebsiella pneumoniae ATCC 2814. The assay can be described thus: MIC and MBC, broth microdilution. Particulars: ATCC2814, 18 h. In a few lines: as §2
Assay [4] has as its system Staphylococcus epidermidis ATCC 700565. Put plainly: Synergistic studies, broth microdilution checkerboard. To be noted: levofloxacin combined with UP5, checkerboard, first no-growth well, triplicate. In a few lines:
as §1

In assay [5] the test system is Staphylococcus aureus ATCC BAA-44. The description is as above. To be noted: levofloxacin combined with UP5, checkerboard, first no-growth well, triplicate. An outline of the steps:
as §1

Assay [6] concerns Klebsiella pneumoniae ATCC 2814. Described as above. To be noted: levofloxacin combined with UP5, checkerboard, first no-growth well, triplicate. In a few lines: as §1
Assay [7] deals with Enterococcus faecium ATCC 2316. Put plainly: MIC and MBC, broth microdilution. To be noted: ATCC2316, 18 h. In a few lines: as §2
Assay [8] relates to Acinetobacter baumannii ATCC 1799. The assay can be described thus: MIC and MBC, broth microdilution. To be noted: ATCC1799, 18 h. In a few lines: as §2
The subject of assay [9] is Pseudomonas aeruginosa ATCC 3197. The assay can be described thus: Synergistic studies, broth microdilution checkerboard. To be noted: levofloxacin combined with UP5, checkerboard, first no-growth well, triplicate.
Assay [10] shares this test system. Put plainly: MIC and MBC, broth microdilution. To be noted: ATCC3197, 18 h. In a few lines:
as §2

Assay [11] concerns Acinetobacter baumannii ATCC 1799. Put plainly: Synergistic studies, broth microdilution checkerboard. To be noted: levofloxacin combined with UP5, checkerboard, first no-growth well, triplicate. An outline of the steps: as §1

Values after ≈ are worked out from the molar mass of the structure shown.

On to `C[C@H]1COc2c(N3CCN(C)CC3)c(F)cc3c(=O)c(C(=O)O)cn1c23` [Levofloxacin, levofloxacin], for which the “MIC in combination, Levofloxacin” value stood at 12.5 µM in assay [1]; 6.25 µM in assay [4]; 12.5 µM in assay [5]; 25 µM in assay [6]; 12.5 µM in [9]; 12.5 µM in assay [11]. In addition, the MIC is 25 µM (≈ 9.03 µg/mL) in assay [2]; more than 100 µM in [3]; 50 µM (≈ 18.1 µg/mL) in assay [7]; more than 100 µM in assay [8]; 25 µM (≈ 9.03 µg/mL) in [10].

Usually MIC stands for the smallest concentration in the dilution series that meets the test's criterion for growth inhibition. The low end stands for inhibition by little substance, the high end for a need for much substance.
